PfHsp90 yeast 2 = growth inhibition of PfHsp90-expressing yeast, primary screen, antimalarial PfHsp90 inhibitor project, S. cerevisiae, BacTiter-Glo luminescence, single point, set 2; BacTiter-Glo ATP, 48 h; yeast lacking PDR1 and PDR3 efflux regulators; 310,000 tested, 0.32% active; inhibition, % at 9.4 µM;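 active = every replicate shows inhibition above about 80%, whatever the replicate mean, limit read from the data; inconclusive = mean inhibition reaches the set limit but some replicate falls short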
Rtt109 HAT inh = inhibitors of C. albicans Rtt109/Vps75 HAT, primary screen, biochemical, ThioGlo CoA-SH fluorescence, plate reader | purified Rtt109/Vps75, 4 h | 330,000 tested, 0.16% active | Histone acetyltransferase RTT109 (Candida albicans (strain SC5314 / ATCC MYA-2876)), … | inhibition, % at 34.9 µM;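 active = inhibition of at least 50% in every replicate; inconclusive = best replicate reaches 50% inhibition but some replicates fall short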
Target sequence (Q5AAJ8 whole entry, looked up): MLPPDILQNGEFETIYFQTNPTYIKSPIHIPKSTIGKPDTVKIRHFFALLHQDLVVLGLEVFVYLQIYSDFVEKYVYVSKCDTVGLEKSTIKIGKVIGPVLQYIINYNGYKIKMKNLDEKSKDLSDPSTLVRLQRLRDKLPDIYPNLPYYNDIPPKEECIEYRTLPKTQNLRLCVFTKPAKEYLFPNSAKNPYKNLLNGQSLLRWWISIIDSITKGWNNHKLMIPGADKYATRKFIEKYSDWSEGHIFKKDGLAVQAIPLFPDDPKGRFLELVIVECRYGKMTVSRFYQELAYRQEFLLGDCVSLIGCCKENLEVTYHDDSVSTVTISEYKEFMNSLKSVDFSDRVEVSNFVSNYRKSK
Glyco luc inh = increase of ERlucT glycosylation luciferase signal, primary screen, N-linked glycosylation inhibitor project, D54 ERlucT cells, luminescence, set 2 | D54 ERlucT glycosylation luciferase reporter, 24 h; percent of 100 nM tunicamycin response | reporter increase, % at 12.5 µM | 360,000 tested, 0.23% active | AID 588692, 2011;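 active = mean luciferase reporter signal, scaled so untreated is 0 and the glycosylation-blocking control 100, at or above a set limit in every replicate; inconclusive = mean reaches the limit but not every replicate does; inactive = mean below the limit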;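 note: luciferase carries N-glycosylation sites so blocking glycosylation raises the light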
PAX8 reporter = inhibitors of PAX8-driven TPO luciferase reporter, primary screen, RMG-I cells, single concentration; 360,000 tested, 1.2% active; SteadyGlo, 24 h; inhibition, % at 12.6 µM;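 active = mean replicate inhibition at least 60% with every replicate also reaching 60%; inconclusive = only one of the two criteria is met; inactive = mean below 60% and not all replicates reaching 60%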;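 note: luciferase light reporting Pax8 driven TPO promoter activity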
Env fusion inh = inhibitors of HIV-1 Env-driven cell-cell fusion, primary screen, HeLa-JRFL effector, CEM21 target cells, luciferase | inhibition, % at 12.3 µM | 360,000 tested, 1.1% active | AID 651610, 2012;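 active = mean replicate inhibition score of at least 50 and every replicate individually at or above 50; inconclusive = only one of the two criteria met; inactive = mean below 50 and not all replicates reaching 50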
Arrestin-AP2 inh = inhibitors of beta-arrestin/AP2 binding, primary screen, biochemical, GPCR trafficking, flow cytometry. beta-arrestin 1 C-terminal peptide binding to AP2 beta2-adaptin appendage (human). inhibition, % at 10 µM. AID 504490, 2011. 340,000 tested, 0.31% active. FITC-arrestin peptide / GST-AP2 beads; AP2 beta2 appendage carries R879A mutation;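 active = inhibition above a set limit, near 3 SD of compounds lacking own fluorescence, cut at about 54% in these data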
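Test system: GST-tagged AP2 beta2-adaptin appendage (R879A) on 4 µm glutathione beads; also added: fluorescein-tagged arrestin peptide at 50 nM final; timing: 12 min plus 1 h, RT; signal: flow cytometry, FL1 (488/535 nm); read-out: percent drop in bead-associated FITC signal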
Each line names hits and unclear results; the compound was inactive in the other large screens; ! = not active in a repeat. The list is not random: actives were taken first. Their share in the collection is about 2.3%.

Cc1cccc(-c2ccc(C3[C@@H]4CN(Cc5ccccc5F)C[C@H]3N4)cc2)c1 (stereo partly drawn)	none (no result: PfHsp90 yeast 2, Rtt109 HAT inh, Glyco luc inh, Env fusion inh, Arrestin-AP2 inh)
Cc1cc(C)c2c(c1)/C(=N/NC(=O)c1ccc(O)cc1)CCC2	none
Cc1onc(-c2ccccc2)c1C(=O)Nc1ccc(Br)cc1Cl	Env fusion inh 86 (no result: Glyco luc inh)
CCOC(=O)C1=CN(Cc2cccc(-c3cccnc3)c2)S(=O)(=O)N(C)C1C (stereo not drawn)	PAX8 reporter 101
N#C[C@H]1[C@H](c2ccc(-c3cncnc3)cc2)[C@@H](CO)N1C(=O)CN1CCOCC1	none (no result: PfHsp90 yeast 2, Rtt109 HAT inh, Glyco luc inh, Arrestin-AP2 inh)
C#CCn1c(S(=O)(=O)Cc2ccccc2Cl)nc(-c2ccccc2)c1-c1ccccc1	Env fusion inh 79 (no result: PAX8 reporter)
Cc1ccc(Cl)cc1NC(=O)c1cc2ccccc2cc1O	PAX8 reporter 77.5, Env fusion inh inconclusive
C[C@@H]1CCCCO[C@@H](CN(C)Cc2ccc(C(F)(F)F)cc2)[C@@H](C)CN([C@H](C)CO)C(=O)c2cc(NS(=O)(=O)c3ccc(Cl)cc3)ccc2O1	none (no result: PfHsp90 yeast 2, Rtt109 HAT inh, Glyco luc inh, Arrestin-AP2 inh)
COc1cc(/C=C/C(=O)c2ccc(NS(=O)(=O)c3ccc(C)cc3)cc2)cc(OC)c1O	PAX8 reporter 81.3
Cc1cccc(S(=O)(=O)N2CCCCN3[C@H](C2)[C@H](c2ccc(C#CC4CC4)cc2)[C@@H]3CO)c1	none (no result: PfHsp90 yeast 2, Rtt109 HAT inh, Glyco luc inh, Env fusion inh, Arrestin-AP2 inh)
O=[N+]([O-])c1ccc(N/N=C/c2sc(N3CCOCC3)nc2-c2ccccc2)c(S(=O)(=O)Nc2ccc(Cl)cc2)c1	PAX8 reporter 102
COc1ccc(NC(=O)N(C)C[C@@H]2Oc3ccc(NC(=O)Nc4ccc(F)cc4)cc3C(=O)N([C@H](C)CO)C[C@@H]2C)cc1	none (no result: PfHsp90 yeast 2, Rtt109 HAT inh, Glyco luc inh, PAX8 reporter, Arrestin-AP2 inh)
O=P(O)(CCc1ccccc1)C(O)c1ccccc1 (stereo not drawn)	none (no result: PAX8 reporter, Env fusion inh)
Cc1ccc(-c2ccc(CN3C(CC(C)C)C(=O)N(Cc4cn(CC5CCCCC5)nn4)CCS3(=O)=O)cc2)cc1 (stereo not drawn)	none (no result: PfHsp90 yeast 2, Rtt109 HAT inh, Arrestin-AP2 inh)
Cc1noc(C)c1NC(=O)Nc1ccc2c(c1)CC(=O)N([C@H](C)CO)C[C@H](C)[C@@H](CN(C)Cc1ccccc1)O2	none (no result: PfHsp90 yeast 2, Rtt109 HAT inh, Glyco luc inh, Arrestin-AP2 inh)
O=C(CCN1CCCCC1)N[C@H]1CC[C@@H](CC(=O)N2CCC(Cc3ccccc3)CC2)O[C@@H]1CO	none (no result: PfHsp90 yeast 2, Rtt109 HAT inh, Glyco luc inh, Arrestin-AP2 inh)
COc1ccc(-c2ccc3c(c2)[C@H]2[C@H](CCN2C(=O)Cc2cccnc2)[C@H](CO)N3C)cc1	PAX8 reporter 85.6 (no result: PfHsp90 yeast 2, Rtt109 HAT inh, Glyco luc inh, Env fusion inh, Arrestin-AP2 inh)
Cc1csc2ncnc(N3CCN(S(=O)(=O)c4cccc(C(F)(F)F)c4)CC3)c12	Env fusion inh 57
Cc1ccc2[nH]c3c(=O)[nH]ncc3c2c1	Env fusion inh 66
O=C(C1CCN(S(=O)(=O)c2cccnc2)CC1)N1CCN(c2ccc(Cl)cc2)CC1	PAX8 reporter 66.5
Fc1ccc(-n2nnnc2-c2cnc(-c3cccs3)nc2C(F)(F)F)cc1	Env fusion inh 77 (no result: PfHsp90 yeast 2, PAX8 reporter)
CCOC(=O)c1sc2nc3c(SCCC(=O)O)cc(C(=O)c4cc(OC)ccc4O)cn3c(=O)c2c1C	Env fusion inh 72
O=C(C[C@@H]1CC[C@@H]2[C@H](COC[C@@H](O)CN2Cc2cccc(Cl)c2)O1)NCc1cccc(F)c1	none (no result: PfHsp90 yeast 2, Rtt109 HAT inh, Glyco luc inh, Env fusion inh, Arrestin-AP2 inh)
O=C(N/N=C/c1sc(N2CCOCC2)nc1-c1ccccc1)c1cccc(S(=O)(=O)N2CCOCC2)c1	Env fusion inh 88
COc1ccc(S(=O)(=O)Nc2ccc3c(c2)C(=O)N([C@@H](C)CO)C[C@@H](C)[C@@H](CN(C)Cc2ccc(C(F)(F)F)cc2)OCCCC[C@H](C)O3)cc1	none (no result: PfHsp90 yeast 2, Rtt109 HAT inh, Glyco luc inh, Arrestin-AP2 inh)
C#Cc1ccc([C@@H]2C=C(C(=O)N3CCCCCCC3)O[C@H](OCCCCO)C2)cc1	none (no result: PfHsp90 yeast 2, Rtt109 HAT inh, Glyco luc inh, Arrestin-AP2 inh)
CC(C)NC(=O)Nc1ccc2c(c1)C(=O)N([C@H](C)CO)C[C@H](C)[C@H](CN(C)S(=O)(=O)c1cn(C)cn1)OCCCC[C@@H](C)O2	none (no result: PfHsp90 yeast 2, Rtt109 HAT inh, Glyco luc inh, Arrestin-AP2 inh)
C[C@H](CO)N1C[C@H](C)[C@H](CN(C)S(C)(=O)=O)Oc2c(NC(=O)NC3CCCCC3)cccc2C1=O	none (no result: PfHsp90 yeast 2, Rtt109 HAT inh, Glyco luc inh, Env fusion inh, Arrestin-AP2 inh)

Screening results as filed in PubChem.
